From PMC5558211 (Journal of medicinal chemistry, 2017)
Entries after “also recorded” stand apart in the source; their conditions may differ.

Key:
[1] = tested on: c-Myc; assay: Western blot of c-Myc levels; format: cell-based; settings: MM1.S cells, 6 h
Outline: (§1)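 MM1.S cells were grown in RPMI-1640 with 10% FBS at 37 °C, 5% CO2, seeded at 1 × 10^6 per well and exposed to increasing inhibitor concentrations for 6 h. Cells were pelleted (300 g, 5 min) and lysed at 4 °C with protease/phosphatase inhibitors plus 5 mM EDTA. Protein was quantified, run on 10 or 12.5% SDS-PAGE, transferred and probed with c-MYC or p21Cip1 antibodies, with chemiluminescent detection.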

[2] = tested on: p21Cip1; assay: Western blot of p21Cip1 levels; format: cell-based; settings: MM1.S cells, 6 h
Outline: as §1

[3] = target: BrdT(1) (Homo sapiens, UniProt Q58F21); assay: Fluorescence anisotropy competition assay with BI-BODIPY tracer; format: binding
[4] = target: T1, Brd4(1) (Homo sapiens, UniProt O60885); assay: AlphaScreen competition against biotinylated compound 2; format: binding; settings: for Hill slope: alpha-screen competition
[5] = target: 5FW-Brd4(1) (Homo sapiens, UniProt O60885); assay: PrOF NMR titration; format: binding
Outline: (§2)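 19F NMR at 500 MHz with cryoprobe, 40–50 μM 5FW-labelled bromodomain in 50 mM Tris, 100 mM NaCl, pH 7.4, 5% D2O (BrdT samples also 3 mM DTT). Used 90° flip angle, 0.7 s relaxation delay, 0.1 s acquisition and 500 transients, referenced to TFA at −76.55 ppm. Ligand was titrated from concentrated DMSO stocks, keeping DMSO below 1%. Kd came from a one-site fit accounting for ligand depletion.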

[6] = target: 5FW-BrdT(1) (Homo sapiens, UniProt Q58F21); assay: PrOF NMR titration; format: binding
Outline: as §2

[7] = target: 5FW-BPTF (Homo sapiens, UniProt Q12830); assay: PrOF NMR titration; format: binding; settings: non-BET bromodomain BPTF
[8] = tested on: MM1.S cells; assay: Cell viability; format: cell-based
[9] = Stability of DMSO solution over freeze-thaw cycles by ESI-MS; format: physicochemical; settings: DMSO solution at −20 °C, several freeze-thaw cycles
[10] = target: T1, Brd4(1); assay: Fluorescence anisotropy competition assay with BI-BODIPY tracer; format: binding

## Cc1sc2c(c1C)C(c1ccc(Cl)cc1)=N[C@@H](CC(=O)OC(C)(C)C)c1nnc(C)n1-2 [Compound 2, (+)-JQ1, reference compound]
[1]
  effect on c-Myc levels: dose-dependent reduction of c-Myc levels
[2]
  effect on p21Cip1 levels: upregulation of p21Cip1 levels

## CCn1c2c(c(=O)[nH]c1=O)C(c1ccc(C)cc1)C1=C(CN(CCc3ccc(OC)cc3)C1=O)N2 (stereo not drawn) [Compound 3r, 1-Ethyl-7-(4-methoxyphenethyl)-5-(p-tolyl)-5,7,8,9-tetrahydro-1H-pyrrolo[3',4':5,6]pyrido[2,3-d]pyrimidine-2,4,6(3H)-trione]
[1]
  effect on c-Myc levels: decreasing c-Myc expression levels
[2]
  effect on p21Cip1 levels: concomitant increase in p21Cip1

## CCn1c2c(c(=O)n(C)c1=O)C(c1ccc(C)cc1)C1=C(COC1=O)N2 (stereo not drawn) [Compound 3m, 1-Ethyl-3-methyl-5-(p-tolyl)-5,9-dihydrofuro[3′,4′:5,6]pyrido[2,3-d]pyrimidine-2,4,6(1H,3H,8H)-trione]
[3]
  binding by fluorescence anisotropy: inactive

## CCn1c2c(c(=O)[nH]c1=O)C(c1ccc(C)cc1)C1=C(COC1=O)N2 (stereo not drawn) [Compound 3, 1-Ethyl-5-(p-tolyl)-5,9-dihydrofuro[3′,4′:5,6]pyrido[2,3-d]pyrimidine-2,4,6(1H,3H,8H)-trione]
[4]
  Hill slope: −1
[5]
  binding behaviour by PrOF NMR: slow to intermediate exchange
[5]; presence of serum
  effect of serum on binding by PrOF NMR: did not interfere with the binding
[6]
  binding behaviour by PrOF NMR: slow to intermediate exchange
[7]
  binding by PrOF NMR: does not bind; also recorded: no binding was detected
[8]
  growth inhibition activity: lacked growth inhibition activity
[1]
  effect on c-Myc levels: ineffective in altering c-Myc or p21Cip1 levels
[2]
  effect on p21Cip1 levels: ineffective in altering c-Myc or p21Cip1 levels
[9]
  stability of dihydropyridine moiety: remains stable

## CCn1c(=O)[nH]c(=O)c2c(-c3ccc(C)cc3)c3c(nc21)COC3=O [Compound 3n, 1-Ethyl-5-(p-tolyl)furo[3′,4′:5,6]pyrido[2,3-d]pyrimidine-2,4,6(1H,3H,8H)-trione]
[3]
  binding by fluorescence anisotropy: no binding was observed
[10]
  binding by fluorescence anisotropy: no binding was observed

## Cc1ccc(C2C3=C(COC3=O)Nc3c2c(=O)[nH]c(=O)n3CC(F)(F)F)cc1 (stereo not drawn) [Compound 3j, 5-(p-Tolyl)-1-(2,2,2-trifluoroethyl)-5,9-dihydrofuro[3′,4′:5,6]pyrido[2,3-d]pyrimidine-2,4,6(1H,3H,8H)-trione]
[4]
  IC50: 4.6 µM
  Hill slope: −1.6
[5]
  binding behaviour by PrOF NMR: slow to intermediate exchange
[8]
  growth inhibition activity: lacked growth inhibition activity
[1]
  effect on c-Myc levels: ineffective in altering c-Myc or p21Cip1 levels
[2]
  effect on p21Cip1 levels: ineffective in altering c-Myc or p21Cip1 levels

## CCn1c2c(c(=O)[nH]c1=O)C(c1ccc(C)cc1)C1=C(CN(CCc3ccc(O)cc3)C1=O)N2 (stereo not drawn) [Compound 3s, 1-Ethyl-7-(4-hydroxyphenethyl)-5-(p-tolyl)-5,7,8,9-tetrahydro-1H-pyrrolo[3',4':5,6]pyrido[2,3-d]pyrimidine-2,4,6(3H)-trione]
[5]
  binding behaviour by PrOF NMR: slow exchange
[1]
  effect on c-Myc levels: decreasing c-Myc expression levels
[2]
  effect on p21Cip1 levels: concomitant increase in p21Cip1

## O=C1COC(=O)C1 [tetronic acid, reference compound]
[5]
  binding behaviour by PrOF NMR: No binding was observed

## COc1ccc(C2C3=C(COC3=O)Nc3c2c(=O)n(C)c(=O)n3C)cc1 (stereo not drawn) [Compound 3f, 5-(4-Methoxyphenyl)-1,3-dimethyl-5,9-dihydrofuro[3′,4′:5,6]pyrido[2,3-d]pyrimidine-2,4,6(1H,3H,8H)-trione]
[3]
  binding by fluorescence anisotropy: inactive

## CCn1c2c(c(=O)[nH]c1=O)C(c1ccc(C)cc1)C1=C(CN(CCc3ccccc3)C1=O)N2 (stereo not drawn) [Compound 3q, 1-Ethyl-7-phenethyl-5-(p-tolyl)-5,7,8,9-tetrahydro-1H-pyrrolo[3',4':5,6]pyrido[2,3-d]pyrimidine-2,4,6(3H)-trione]
[1]
  effect on c-Myc levels: decreasing c-Myc expression levels
[2]
  effect on p21Cip1 levels: concomitant increase in p21Cip1

## CCn1c(N)cc(=O)[nH]c1=O [6-amino-1-ethyluracil, reference compound]
[5]; from PrOF NMR Kd
  ligand efficiency: 0.39 kcal/mol/non-hydrogen atom

## Cc1ccc(C2C3=C(COC3=O)Nc3c2c(=O)n(C)c(=O)n3C)cc1 (stereo not drawn) [Compound 3e, 1,3-Dimethyl-5-(p-tolyl)-5,9-dihydrofuro[3′,4′:5,6]pyrido[2,3-d]pyrimidine-2,4,6(1H,3H,8H)-trione]
[3]
  binding by fluorescence anisotropy: inactive

## CCn1c2c(c(=O)[nH]c1=O)C(c1ccc(C)cc1)C1=C(CN(Cc3ccccc3)C1=O)N2 (stereo not drawn) [Compound 3p, 7-Benzyl-1-ethyl-5-(p-tolyl)-5,7,8,9-tetrahydro-1H-pyrrolo[3',4':5,6]pyrido[2,3-d]pyrimidine-2,4,6(3H)-trione]
[1]
  effect on c-Myc levels: decreasing c-Myc expression levels
[2]
  effect on p21Cip1 levels: concomitant increase in p21Cip1
